Measured values published in ChEMBL document CHEMBL5532699, “Design, docking optimization, and evaluation of biotin-PEG4-1,8-naphthalimide as a potent and safe antitumor agent with dual targeting of ferroptosis and DNA” (RSC Med Chem, 2024).
Calls of active or inactive are those of the source. The calls are words filed in the database; no cut-off is given here.

Experiments:
MGC-803 = assay: Antitumor activity against human MGC-803 cells xenografted in nude mouse assessed as tumor inhibition ratio at 12 mg/kg, ip administered once every two days for 21 days relative to control; format: functional; settings: MGC-803, 504 h, time 21 day
Summary of the method: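 1×10^6 tumor cells injected s.c. into the right flank of nude mice. At mean tumor volume 60–80 mm³, animals randomized to vehicle or treatment groups (n = 6). Compound in 5% v/v DMSO/saline given i.p. every 2 days. Tumor size and weight recorded; volume = lw²/2 from length and width. Body weight tracked as the systemic toxicity index.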

Supercoiled DNA = assay: Binding affinity to supercoiled circular pBR322 plasmid DNA (unknown origin) assessed as DNA intercalation by measuring migration in gel at 25 to 200 uM incubated for 4 hrs by PI and EtBr staining based gel electrophoresis; format: nucleic-acid assay; settings: dose 25-200 µM, in the assay text read “GelRed staining” for “PI and EtBr staining”
Summary of the method: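 0.20 μg pBR322 DNA in relaxation buffer (10 mM Tris, 0.1 mM EDTA, 5 mM MgCl₂, 50 mM KCl, 0.01% BSA, pH 7.5), 20 μL, incubated 4 h at 37°C with or without compound at varied concentrations. Stopped with SDS/bromophenol blue/glycerol loading buffer, run on 0.8% agarose in TAE, stained with GelRed; supercoiled and linear forms scored.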

CN(C)CCN1C(=O)c2cccc3c(N4CCN(C(=O)CCOCCOCCOCCOCCNC(=O)CCCCC5SCC6NC(=O)NC65)CC4)ccc(c23)C1=O (configuration not stated)
inhibition in vivo at 12 mg/kg (MGC-803): 29.6% | Activity (Supercoiled DNA): Active
